System: MS2 coat protein
Experiment: apparent Kd, MS2 coat protein; higher = weaker binding; RNA-MaP array; FMN 200 µM where present
Summary of the method: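 Green signal from SNAP-549-labelled MS2 coat protein was normalised to red-channel RNA signal and to the median Fmax of control clusters. The protein was titrated from 0.7 or 1.5 nM, doubling to 3 µM, without and then with constant ligand, over designs transcribed by stalled E. coli RNA polymerase on Illumina sequencing-chip clusters, in 100 mM Tris-HCl pH 7.5, 80 mM KCl, 4 mM MgCl2, BSA, DTT, yeast tRNA and Tween-20. The apparent Kd is the median of filtered per-cluster binding-curve fits.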

[1] = designed as: OFF switch for flavin mononucleotide, no ligand
[2] = ligand present: flavin mononucleotide, designed as: OFF switch for flavin mononucleotide
[3] = designed as: ON switch for flavin mononucleotide, no ligand
[4] = ligand present: flavin mononucleotide, designed as: ON switch for flavin mononucleotide

Sequence	apparent Kd [1]	apparent Kd [2]	apparent Kd [3]	apparent Kd [4]
GUUAAACAUGAGGAUCACCCAUGUAAGGAUAUGCUGCGGUCGCGAUGACGUGACUGCAGCAGAAGGUACAAAUG	86.8 nM	96.5 nM		
UUAUUUAUACAAGGAUAUCAGUUAGUUACAAUUCCUACAUGAGGAUCACCCAUGUUUUUUUUUUUUGAGAAGGUGUAUUGUCUG			45.2 nM	52.9 nM
UAAAAGCGGAAGGAUAUGUGUCUAAAGUCUGUAGCAGAAGGUCCGACAUGAGGAUCACCCAUGUGACCUGGUGC	11.1 nM	13.9 nM		
AUGCUUUAUGUAGGAUAUACAUACGGUACGUAUGUAGAAGGACAUGAGGAUCACCCAUGUAAAUUAUUAUUAAAUAUCAUACAU	8.56 nM	12.3 nM		
CGCCUGUGAGGAUAUUAGUAGUAGUCAGAAUAGACUAUUACUGAGAAGGUACAUGAGGAUCACCCAUGUUGGCG	20.9 nM	19.1 nM		
GGCUCAGUGACAUGAGGAUCACCCAUGUGGCUCAUUCAACGCAGAAGGCACAAGGGAACACCUCGUGAGGAUAUGCAAGUAGAC			367 nM	36.7 nM
UAUAUAUAGUAAGGAUAUGUAUUAAUUUUAUGAACAGAAGGUACUGACAUGAGGAUCACCCAUGUUUUAGUGUGGGCAUGUAGA	85.5 nM	122 nM		
ACUUGUAAGCAGAAGGCAGUCAUUAUAUUCAUCAUGUAGACAUGAGGAUCACCCAUGUAGAGUACUGAGGAUAUGCAUCGAUAG	6.41 nM	8.85 nM		
GGUCGUCACAUUAACAUGAGGAUCACCCAUGUAUAAAGACAUGAGGAUAUGCAUCCUAAUUGGAUGCAGAAGGCAUGGACGACC			9.7 nM	6.13 nM
GAAAUUACAUGAGGAUCACCCAUGUAGGAUAUCGCUAUUGUAAUCAUGUUACAUGAUUACAAUAGCGAGAAGGACGUGAGAAAG	22.9 nM	25.6 nM		
CUUCGACAUGAGGAUCACCCAUGUCAGGAUAUUGUUUAUCUGGUUUUUUACAGAUAUACAAGAAGGGAUGUGUU	27.5 nM	24.6 nM		
AUUCCUAGUGUUAGGAUAUGCGACGGGUGACCGUUGCAGAAGGAACAUGAGGAUCACCCAUGUUUAAUAAAAUC	15.6 nM	80.7 nM		
GGACAUGUCGUCUACAUGAGGAUCACCCAUGUCGAUAGACAUGAGGAUAUCGAUAAGAAUUGUAUCGAGAAGGUAUGUAGGUCC			18.7 nM	24.9 nM
AAUGGCAUAGAGAAGGCGCCGCAGCUCUUCCUCCCAUCCCAACGACAUGAGGAUCACCCAUGUAGCGAGGAUAUCUAUACCGUC	7.08 nM	12.5 nM		
UUAAAUCAUGUAGGAUAUGCAUGGCGAAGCUACGCAGAAGGACAUGAGGAUCACCCAUGUUCUAGCUACCGAGUACGGUGGCAA	20.6 nM	86.3 nM		
UCGUGAAGGACAGGAUAUGGACAUGAGGAUCACCCAUGUACAUGGGAAUAUAUACUGAAUUUAUACUAGAAGGGUUACAUAAAU	27.4 nM	16.7 nM		
AGUACUACAGGAUAUACAUGAAUGAUAAUCAUUACCCUUAUACAUGAGGAUCACCCAUGUAGAAGGGUAGUACA	16.4 nM	20 nM		
CUAUUCCGAGGAUAUACAUGAGGAUCACCCAUGUCGGGCCUCCGCGUUUCGCGCCUCAGUAGAAGGCGGGUUUC	20.4 nM	25.9 nM		
GGAUGACAAAGUCAUCCUAAACGAACAUGAGGAUCACCCAUGUAGGAUAUGCUUCUCAAAGAGAAGCAGAAGGACAUGUGCCUU	35.1 nM	276 nM		
CAGUACUGAGGAUAUACAUGAGGAUCACCCAUGUGUUCCAGCUAGGAAACUAGCAAAAGUAGAAGGCAGUACUG	27.5 nM	589 nM		
AUCAGCUCCUCAGGAUAUACAUCACUGCUUCGGCAGUGUAUUAAGAUCACAUGAGGAUCACCCAUGUAGAAGGGAGGAGCUGAU	29.5 nM	336 nM		
UCAUUUCAGUUAGGAUAUUAAAACAUGACGAUACAUGAGGAUCACCCAUGUUAAGAAGGAACUAAUACAUAUAAUGCAAUGUUC	15.9 nM	13.2 nM		
CGGCGCUGUCGAGAGGAUAUGCGGUGAUGGACAUGAGGAUCACCCAUGUUAGCGAUAGCAUUACGGUAGAAGGCUCUACAGCUGC			34.7 nM	16.3 nM
UUUCAGCUCACAUGAGGAUCACCCAUGUCCGUUCGCCCGGACAGAAGGCACCCAUAACAAUGCGGUGAGGAUAUGUCAGCAAGG			141 nM	14 nM
GGUAGCUUCACAGGAUAUGCUAUCCUUUGGGUAGCAGAAGGGUGAUACAUGAGGAUCACCCAUGUGCUGCCAGGGCGUGAGCCC			286 nM	500 nM
AGCUGUGGCCGAGGAUAUCUAUCUUCAAUAACCGAAAUAUAAUCGGACAUGAGGAUCACCCAUGUAGAGAAGGCGGUCUCAGCA	33.6 nM	84.5 nM		
UACUACGCAGGAUAUACAUGAGGAUCACCCAUGUGUCUGCGAUAGGCACGUGAAAUCCGUAGAAGGGUGUAGAU	42 nM	109 nM		
CGGGUGGUCCUCCGGGAUUGGACACAGGAUAUCCGCGAGAACAUGAGGAUCACCCAUGUACAUGAGGAGAAGGGUGGACGAAGA			56.1 nM	11.2 nM

Sequence	apparent Kd [1]	apparent Kd [2]	apparent Kd [3]	apparent Kd [4]
GCAUACAUUCGAGGAUAUCGGUGAACAAAUUAACGAGAAGGCGAUAGAAUGUCUCAUCUUAUGAACAUGAGGAUCACCCAUGUA			30 nM	26.2 nM
UAUUAACACGAAGGAUAUGGUUACAUGAGGAUCACCCAUGUAUGUAUAUUGAUCCAGAUUUUUGACCAGAAGGUCGUGAGUAAA	108 nM	285 nM		
UUUAGUUGCGGGCAGGAUAUGUGUUAAAAUACAUGAGGAUCACCCAUGUGCGGGUAUAACACCCGACAGAAGGGCCAAUCGCGAC			73.6 nM	24.4 nM
UAUUUAUAAUAUUUUAACAUGAGGAUCACCCAUGUCGCUAGACAGGAUAUAUUUUAUUUGUUUAAGUAGAAGGGUCAUAGAUUU			175 nM	145 nM
CCUCUGUGAGGAUAUCUAGAGUAGGCUGACAAUGUCAUUCAGGAGAAGGUACAUGAGGAUCACCCAUGUUCGGC	24.4 nM	56.3 nM		
CUGGGCGGAGGAUAUGCGGGUUGGGCAUAAGUUCGGCUGGGACAUGAGGAUCACCCAUGUAGAAGGUUGUUCGG	40.3 nM	40 nM		
GUCCUUUCUGAGGAUAUUAUCUGGUUCGAUUGAUAAGAAGGCAGUACAUGAGGAUCACCCAUGUGGGUCGUCUG	31.6 nM	69.5 nM		
AUGGAACAUGAGGAUCACCCAUGUGAGGAUAUGUGAGAAGGAUUUGAGAUGGAGAGGGACAGAAGGCACUAGGA	54.4 nM	37.9 nM		
GUUAUGCGGCAGGAUAUCCAUCCGCGGUAUGAUGGAGAAGGGCCGACAUGAGGAUCACCCAUGUGCGUCCUAAG	55.6 nM	198 nM		
UUAUACUGAGAGAAGGUUCAAACUACAUAUUGCAUACAUGAGGAUCACCCAUGUUGGUGAAUAAGAAAGGAUAUUUUACUAUAU	44 nM	32.4 nM		
CAGCGAAAGUAGAAGGCAGUACUGAUACAGUACUGAGGAUAUACAUGAGGAUCACCCAUGUACAAAAGCUGGAAAUAAAUAAAA	6.56 nM	6.81 nM		
GCCAUCGCAUGAGGAUAUGCUCCCGUUUCGGGAGCAGAAGGCAUGUCGUAAGACAUGAGGAUCACCCAUGUAGUUAAGAUGGCA			855 nM	59.6 nM
GGGAAGUUAGGAUAUGCUGCUCGUCACUUGCGUGAUGAGUAGCAGAAGGAACAUGAGGAUCACCCAUGUAAAAA	31.9 nM	37.6 nM		
ACAUGAGGAUCACCCAUGUAUUACAUGGUUAAGUUUAUUAACAGAAGGCGAAAUUACCACUUGAUCGAGGAUAUGUAUUCUAUU	49.1 nM	43.4 nM		
UUUAUAUAGUAAGGAUAUGUAUUAUGUUUAUCAACAGAAGGUACUGACAUGAGGAUCACCCAUGUUUUAGUGUGGGCAUGUAGU	218 nM	301 nM		
AAUAUGUUGCAGAAGGUUAUUUUUAUAACGUUCCUCUUGACAUGAGGAUCACCCAUGUAAUUGUUGAAGGAUAUGCAAUAUAUU	6.69 nM	6.18 nM		
CGAUAUUAUAGAGGAUAUGUUUAACAUGAGGAUCACCCAUGUGAGGUGGAAUUAAUGUAUUACUUACAGAAGGCUAUACAAUCG	316 nM	432 nM		
GUAGCAACAUGAGGAUCACCCAUGUAGGAUAUCGCUAUUGUAAUCAUGUUACAUGAUUACAAUAGCGAGAAGGACGUGAGCUAC	8.43 nM	11.4 nM		
AUGAAAGUAACGCAGGAUAUCCAGGAUACAACAUGAGGAUCACCCAUGUACAUACGAACGUAUAAGGAGAAGGGUGGAUGAUCUUC			173 nM	342 nM
AUUAUAUAGUAAGGAUAUUGAUUAUUAUUUUAACAUGAGGAUCACCCAUGUAGCCUUAUGUAUAACAAGAAGGUACAUUUAUUA	56.2 nM	58.4 nM		
UUAAUUAAUUAAUUGCAGAAACAUGAGGAUCACCCAUGUAUAUAGGAUAUCGUCAGGAAUACUGACGAGAAGGAUAUACACUGC	23.4 nM	32.5 nM		
GUCCGUAGACAGAAGGUGACAUGAGGAUCACCCAUGUUAGUUGAGGUAUCAGCGAUCUGCGUGAUUGAGGAUAUGUCUACGGGC	7.9 nM	8.22 nM		
AAAAGUUAAGGAUAUACAGGGAGCCGCGGCGACUCGCCGCAACAUGAGGAUCACCCAUGUAGAAGGUAGCCAAA	27.6 nM	62.8 nM		
GCCAGCUAUGUAGGAUAUGCGCGGCGAGCCUGUGCAGAAGGACAUGAGGAUCACCCAUGUGUUGCGGUCUGAGUACUGAUCGCC	36.1 nM	160 nM		
GGUCGUCACAUCUACAUGAGGAUCACCCAUGUCAAAAGACAUGAGGAUAUGCUACCUAAUUGGUAGCAGAAGGCAUGGACGACC			1290 nM	72 nM
CAGGUAGACUGAGGAUAUACAAUAAAGACCUAGUCUAUCUAGGUCCCUACAUGAGGAUCACCCAUGUAGAAGGCAGUCUGCCUG	15.9 nM	20.5 nM		
GGCGAUCAGGCUAACAUGAGGAUCACCCAUGUGGACUCAUGGUAGGAUAUGCUGUACUUUGUACAGCAGAAGGGCCGGAGAGCC			46.1 nM	187 nM

From the EternaBench riboswitch data
